{"source": "paper PMC2718708", "about": "(Bioorganic & medicinal chemistry, 2008)", "key": {"p53 in U2OS cells": {"system": "p53 in U2OS cells", "type": "cell-based, human", "conditions": "U2OS co-transfected with p53 and Hdm2; 8 h; 50 µM ALLN or 3–15 µM 5"}, "[1]": {"system": "p53 and Hdm2 in RPE cells", "experiment": "Cellular p53 and Hdm2 levels in RPE cells by immunoblotting", "conditions": "for effect on cellular p53 and Hdm2 levels: 1–10 µM, immunoblotting; for effect on cellular p53 and Hdm2 levels / concentration exhibiting greatest increase in p53 and Hdm2: 8 h; for concentration exhibiting greatest increase in p53 and Hdm2: similar to 50 µM ALLN"}, "Hdm2 [2]": {"target": "T1, Hdm2 (Homo sapiens, UniProt Q00987)", "T1 sequence (Q00987 whole entry)": "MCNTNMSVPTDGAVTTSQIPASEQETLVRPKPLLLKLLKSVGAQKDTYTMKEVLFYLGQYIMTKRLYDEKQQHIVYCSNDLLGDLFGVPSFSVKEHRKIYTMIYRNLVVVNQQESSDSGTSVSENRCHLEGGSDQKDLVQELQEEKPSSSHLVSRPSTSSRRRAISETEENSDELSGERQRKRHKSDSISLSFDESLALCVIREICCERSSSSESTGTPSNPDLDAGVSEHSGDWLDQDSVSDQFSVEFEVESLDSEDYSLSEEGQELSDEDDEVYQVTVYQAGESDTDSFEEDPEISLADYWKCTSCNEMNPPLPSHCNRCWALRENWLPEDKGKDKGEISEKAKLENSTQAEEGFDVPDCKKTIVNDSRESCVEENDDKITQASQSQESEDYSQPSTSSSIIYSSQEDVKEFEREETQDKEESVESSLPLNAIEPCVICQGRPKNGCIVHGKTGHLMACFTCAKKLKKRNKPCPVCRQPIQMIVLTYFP", "experiment": "Hdm2 electrochemiluminescence assay", "type": "biochemical", "conditions": "for activity in Hdm2 assay: isolated from Hdm2-inhibitory fractions"}, "[3]": {"system": "Hdm2 in p53^−/−mdm2^−/− mouse embryo fibroblasts", "type": "cell-based", "conditions": "10 µM, 8 h; Hdm2 under p53-independent CMV promoter"}, "[4]": {"experiment": "Stability of the compound observed while conducting experiments", "type": "physicochemical"}, "C8 cells [5]": {"system": "C8 cells", "experiment": "Cell death by trypan blue exclusion, wild-type p53 MEFs", "type": "cell-based, mouse", "conditions": "5–20 µM, 20 h"}, "[6]": {"system": "U2OS-pG13 cells (p53-responsive luciferase reporter)", "experiment": "p53-responsive luciferase reporter assay in U2OS-pG13 cells", "type": "cell-based, human", "conditions": "1–10 µM, 22 h", "summary_of_the_method": "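U2OS-pG13 cells carry endogenous wild-type p53 and a stably expressed p53-responsive luciferase reporter (pG13). They were incubated for 22 h with test compound at 1–10 µM, with adriamycin at 1 µg/ml as reference. Cells were lysed in reporter lysis buffer and spun at 14,000 g for 20 min. Supernatant luciferase was read as RLU. Values are mean and standard deviation of three independent experiments.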"}, "[7]": {"system": "HCT116-p53^+ and HCT116-p53^− cells", "experiment": "Killing of HCT116-p53+ compared to HCT116-p53- cells", "type": "cell-based, human", "conditions": "HCT116-p53+ vs HCT116-p53−; data not shown"}, "RPE cells": {"system": "RPE cells", "experiment": "Cell death by trypan blue exclusion, parental RPE cells", "type": "cell-based, human", "conditions": "3–25 µM, 17 h"}, "C8 cells [8]": {"system": "C8 cells", "experiment": "PARP cleavage by immunoblotting, C8 cells", "type": "cell-based, mouse", "conditions": "5–20 µM, 14 h"}, "A9 cells": {"system": "A9 cells", "experiment": "Cell death by trypan blue exclusion, p53-deficient MEFs", "type": "cell-based, mouse", "conditions": "5–20 µM, 20 h"}, "RPE-E1A cells": {"system": "RPE-E1A cells", "experiment": "Cell death by trypan blue exclusion, RPE-E1A cells", "type": "cell-based, human", "conditions": "3–25 µM, 17 h"}, "[9]": {"system": "p53 in HCT116 colon carcinoma cells", "experiment": "ALLN-induced ubiquitylated p53 in HCT116 cells expressing wild-type p53", "type": "cell-based, human", "conditions": "treatment with both 5 and ALLN; data not shown"}, "Hdm2 [10]": {"target": "T1, Hdm2", "conditions": "cited from earlier work"}}, "note": "Entries after “also recorded” stand apart in the source; their conditions may differ. Where a SMILES comes first, the peptide text is derived from it. [ ]: non-standard residue; d: D form. Nle = CCCC[C@H](N)C(=O)O"}
{"smiles": "CCCC[C@@H](C=O)NC(=O)[C@H](CC(C)C)NC(=O)[C@H](CC(C)C)NC(C)=O", "note": "[ALLN, N-acetyl-leucyl-leucyl-norleucinal, reference compound] (Ac-Leu-Leu-[Nle]-aldehyde)", "values": [{"measurement": "effect on p53 degradation / p53 level", "setting": "p53 in U2OS cells", "value": "accumulation of p53"}, {"measurement": "ubiquitylated forms of p53", "setting": "p53 in U2OS cells", "value": "higher molecular weight forms of the protein indicative of ubiquitylation"}]}
{"smiles": "COc1cc(CCN(C)C)c2c(c1O)SSSSS2", "note": "[Compound 1, Isolissoclinotoxin B]", "values": [{"measurement": "effect on p53 levels", "setting": "[1]; RPE cells, at 1 µM", "value": "did not increase p53 levels"}, {"measurement": "toxicity to RPE cells", "setting": "[1]; at 10 µM", "value": "toxic"}]}
{"smiles": "COc1cc(CCN)c2c(c1OC)SSSSS2", "note": "[Compound 2, varacin]", "values": [{"measurement": "activity in Hdm2 assay", "setting": "Hdm2 [2]", "value": "very little activity"}, {"measurement": "effect on cellular p53 and Hdm2 levels", "setting": "[1]; RPE cells", "value": "no discernable cellular effects"}]}
{"smiles": "COc1c(C)c(CCN(C)C)c2c(c1OC)SSSSS2", "note": "[Compound 3, N,N-dimethyl-5-methylvaracin]", "values": [{"measurement": "activity in Hdm2 assay", "setting": "Hdm2 [2]", "value": "very little activity"}, {"measurement": "effect on cellular p53 and Hdm2 levels", "setting": "[1]; RPE cells", "value": "no discernable cellular effects"}]}
{"smiles": "CSC1=C(CCN)c2nc3ccccc3c3ccnc(c23)C1=O", "note": "[Compound 4, Diplamine B]", "values": [{"measurement": "effect on cellular Hdm2", "setting": "[3]", "value": "increased Hdm2; also recorded: stabilized Hdm2 in MEFs"}, {"measurement": "stability", "setting": "[4]", "value": "fairly unstable and degraded over time"}, {"measurement": "effect on cellular p53 and Hdm2 levels", "setting": "[1]; RPE cells", "value": "increased p53 and Hdm2 in cells in a dose-dependent manner"}, {"measurement": "concentration exhibiting greatest increase in p53 and Hdm2", "setting": "[1]; RPE cells", "value": 10, "unit": "µM"}]}
{"smiles": "NCCc1c2c(c3nccc4c3c1Nc1ccccc1-4)OCS2", "note": "[Compound 5, Lissoclinidine B]", "values": [{"measurement": "effect on cellular Hdm2", "setting": "[3]", "value": "increased Hdm2; also recorded: stabilized Hdm2 in MEFs"}, {"measurement": "IC50", "setting": "Hdm2 [2]", "value": "98.1 ± 6", "unit": "µM"}, {"measurement": "cell death", "setting": "C8 cells [5]", "value": "marked increase in cell death; also recorded: selectively kills cells expressing wild-type p53"}, {"measurement": "luciferase activity (p53-dependent transactivation)", "setting": "[6]", "value": "dose-dependent increase in luciferase activity; also recorded: activates p53 transcription"}, {"measurement": "p53-dependent killing", "setting": "[7]", "value": "p53-dependent killing"}, {"measurement": "cell death", "setting": "RPE cells", "value": "no effect"}, {"measurement": "PARP cleavage (apoptosis)", "setting": "C8 cells [8]", "value": "cleavage of the poly (ADP-ribose) polymerase (PARP) was observed; also recorded: induces apoptosis in C8 cells"}, {"measurement": "effect on cellular p53 and Hdm2 levels", "setting": "[1]; RPE cells", "value": "increased p53 and Hdm2 in cells in a dose-dependent manner"}, {"measurement": "concentration exhibiting greatest increase in p53 and Hdm2", "setting": "[1]; RPE cells", "value": 10, "unit": "µM"}, {"measurement": "cell death", "setting": "A9 cells", "value": "relatively resistant"}, {"measurement": "effect on p53 degradation / p53 level", "setting": "p53 in U2OS cells", "value": "blocked p53 degradation in a dose-dependent manner; also recorded: inhibits Hdm2-mediated p53 degradation"}, {"measurement": "ubiquitylated forms of p53", "setting": "p53 in U2OS cells", "value": "absent"}, {"measurement": "cell death", "setting": "RPE-E1A cells", "value": "clear dose-dependent increase in cell death; also recorded: selectively kills transformed cells"}, {"measurement": "effect on ALLN-induced ubiquitylated p53", "setting": "[9]", "value": "prevented the accumulation of ALLN-induced ubiquitylated p53"}]}
{"smiles": "c1ccc2c3ccn4cc5c(cc4c-3nc2c1)CCCC5", "note": "[sempervirine]", "values": [{"measurement": "inhibition of auto-ubiquitylation of Hdm2", "setting": "Hdm2 [10]", "value": "inhibits auto-ubiquitylation of Hdm2"}]}
